# Bioassay records deposited in PubChem by The Scripps Research Institute Molecular Screening Center.
# Shown are actives, neighbours in structure and some others; about 1.9% of the full set was active somewhere.
# CHRM5 agonist: human M5 muscarinic receptor agonists, primary screen, CHO-K1 cells, Fluo-8 calcium fluorescence; 360,000 tested, 0.19% active; activation, % at 3 µM; CHO-K1 hM5 cells; 0% DMSO wells, 100% maximal acetylcholine response;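 active means activation above the run's mean over test compounds plus 3 SD, cut at about 23% in these data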;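 further: signal is peak over basal fluorescence ratio across the kinetic read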
# Target sequence (P08912 whole entry, looked up): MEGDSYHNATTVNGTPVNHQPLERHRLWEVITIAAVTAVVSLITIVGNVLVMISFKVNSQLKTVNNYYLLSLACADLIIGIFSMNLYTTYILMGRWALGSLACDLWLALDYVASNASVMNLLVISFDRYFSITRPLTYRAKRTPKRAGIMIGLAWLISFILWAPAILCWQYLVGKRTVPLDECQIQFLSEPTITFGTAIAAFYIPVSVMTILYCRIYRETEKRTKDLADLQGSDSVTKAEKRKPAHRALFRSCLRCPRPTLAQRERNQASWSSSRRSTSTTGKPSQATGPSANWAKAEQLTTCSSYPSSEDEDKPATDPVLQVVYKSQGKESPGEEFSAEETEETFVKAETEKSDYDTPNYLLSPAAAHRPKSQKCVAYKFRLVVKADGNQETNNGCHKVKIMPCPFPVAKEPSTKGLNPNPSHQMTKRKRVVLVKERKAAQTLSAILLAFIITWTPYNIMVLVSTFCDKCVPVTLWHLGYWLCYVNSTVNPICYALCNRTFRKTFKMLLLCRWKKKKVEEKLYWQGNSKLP
# CHRM5 antagonist: human M5 muscarinic receptor antagonists, primary screen, CHO cells, Fluo-8 calcium fluorescence. Muscarinic acetylcholine receptor M5 (Homo sapiens), P08912. CHO-hM5 cells, ACh EC80. inhibition, % at 3 µM. 360,000 tested, 0.59% active. AID 624040, 2012;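 active means inhibition above a per-plate cutoff, the mean of that plate's test compounds plus 3 SD, cut at about 27% in these data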;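 further: 0% = acetylcholine EC80 with DMSO and 100% = DMSO without agonist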
# M4 ag: human M4 muscarinic receptor agonists, primary screen, CHO-K1 cells, Fluo-8 calcium fluorescence; 360,000 tested, 0.14% active; CHO-K1 hM4/Gqi5; vehicle 0%, full acetylcholine response 100%; AID 624127, 2012; activation, % at 3 µM;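 active means activation above the run mean over all test wells plus 3 SD, cut at about 32% in these data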;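 further: peak over basal fluorescence ratio per well then scaled between controls; 0% = DMSO wells and 100% = acetylcholine at EC100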
# M4 PAM: human M4 muscarinic receptor positive allosteric modulators, primary screen, CHO-K1 cells, Fluo-8 calcium fluorescence | AID 624126, 2012 | activation, % at 3 µM | CHO-K1 hM4/Gqi5, ACh EC20; 0% = ACh EC20, 100% = maximal ACh | 360,000 tested, 0.4% active;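 active means activation above its plate's cutoff, the mean activation of sample wells plus 3 SD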
# CHRM4 antagonist: human M4 muscarinic receptor antagonists, primary screen, CHO cells, Fluo-8 calcium fluorescence; inhibition, % at 3 µM; CHO-hM4 cells, ACh EC80; 360,000 tested, 0.73% active;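 active means inhibition above its plate's cutoff, the mean inhibition of sample wells plus 3 SD, cut at about 27% in these data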;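 further: 0% = acetylcholine EC80 with DMSO and 100% = DMSO without agonist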
# CHRM5 PAM: human M5 muscarinic receptor positive allosteric modulators, primary screen, CHO-K1 cells, Fluo-8 calcium fluorescence; Muscarinic acetylcholine receptor M5 (Homo sapiens), P08912; CHO-K1 hM5, ACh EC20 PAM; 0% = ACh EC20, 100% = ACh EC100; activation, % at 3 µM; AID 624038, 2012; 360,000 tested, 0.3% active;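 active means activation above the run cutoff, the mean activation of all test compounds plus 3 SD, cut at about 18% in these data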
#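 Measured by: Fluo-8 calcium fluorescence; material: human M5 receptor in CHO-K1 cells; schedule: Post-acetylcholine fluorescence recording 140 s; benchmarks: low control EC20 acetylcholine (0%), high control EC100 acetylcholine (100%); read-out: Max/basal fluorescence ratio as % of EC20–EC100 ACh window; compound: single dose, 3 µM nominal final test concentration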
# * hit, by the source's call; + = active, no number; ! = not active in a repeat.
SMILES,CHRM5 agonist,CHRM5 antagonist,M4 ag,M4 PAM,CHRM4 antagonist,CHRM5 PAM
CN(C)S(=O)(=O)c1ccc(-c2csc(N/N=C/c3ccco3)n2)cc1,6,24,23,-33,30*,-34
CC(C)(Cc1ccccc1)/[N+]([O-])=C\c1ccccc1,1,-2,2,6,-11,8
Cc1ccc(/C=C/C(=O)Nc2nnc(SCc3ccc(C#N)cc3)s2)o1,-1,-4,2,13,-5,3
CN1CCCC(CN2c3ccccc3Sc3ccccc32)C1 (stereo not drawn),1,99*,10,-18,86*,-19
Cc1occc1C(=O)Nc1c(F)c(F)c(F)c(F)c1F,-6,-14,0,5,8,18*
CCOc1cc(C(=O)Nc2ccc(C(=O)NCCN(CC)CC)cc2)ccc1OCC(=O)N1CCOCC1,2,-5,1,-2,7,1
COc1ccc(C)cc1S(=O)(=O)N(CC(=O)O)c1ccc(C)cc1,3,-13,0,32*,6,12
CC(CCc1ccc(O)cc1)NC(c1ccccc1)c1ccc(Cl)cc1 (stereo not drawn),-14,-7,-2,-11,2,-5
Cc1sc2ncnc(N3CCN(Cc4ccccc4)CC3)c2c1-c1ccccc1,-2,1,0,-4,1,-1
OCCN(CCO)c1cc2c3ccccc3ccc2c2ccccc12,-2,5,7,-1,5,2
COc1ccc(CC(=O)OC(C)C(=O)NC2CCCCC2C)cc1 (stereo not drawn),1,-2,1,12,-8,1
COc1ccc(N(CC(=O)NCCc2ccccc2)C(=O)c2csnn2)cc1OC,0,2,0,4,-1,2
Nc1nc(N2CCCCC2)nc2ccccc12,-8,16,1,-19,22,-23
CC(=O)N1c2ccc(S(=O)(=O)N3CCC(C(=O)N4CCN(c5cc(Cl)ccc5C)CC4)CC3)cc2CC1C (stereo not drawn),5,28*,21,-18,36*,-17
Cc1cc(OCc2cc(C(=O)N3CCC(Oc4cccnc4)CC3)no2)cc(C)c1Cl,2,24,19,-12,35*,-24
O=c1c2c(nc3nc(CCc4ccccc4)[nH]n13)CCC2,-4,-6,-1,7,-12,22*
Fc1cccc(/C=N/Nc2cc(N3CCOCC3)ncn2)c1,0,-3,1,2,-1,11
OC[C@@H]1CN(Cc2ccc(-c3ccccc3)cc2)C[C@H](n2cnc3c(NC4CCC4)ncnc32)O1,5,29*,17,-10,28*,-14
O=[N+]([O-])c1ccc(N2CCN(C(=S)Nc3ccc(F)cc3F)CC2)cc1,7,34*,15,-16,12,-23
C/C(=N\NC(=O)Nc1ccccc1)c1ccc2ccccc2c1,-4,34*,1,8,-10,-7
COc1cc(C(=O)Nc2scc(-c3ccc(C)cc3)c2C(=O)O)cc(OC)c1OC,0,10,-1,-13,62*,3
COc1cc(OC)cc(C(=O)Nc2nnc(SCC(=O)NCc3ccco3)s2)c1,-6,-2,0,8,0,9
COc1ccc(N(CC(=O)Nc2c(C)n(C)n(-c3ccccc3)c2=O)S(=O)(=O)c2ccc(F)cc2)cc1,-1,11,4,22*,-8,21*
Cn1c(N)c(C(=O)COC(=O)/C=C/c2ccc(Cl)cc2Cl)c(=O)n(C)c1=O,1,-1,1,-1,10,-2
CCN(CC)c1ccc(S(=O)(=O)N2CCOCC2)cc1NC(=O)COC(=O)/C=C/c1ccc(C)o1,-2,31*,22,-9,11,-34
COc1ccc(-c2ccncc2)cc1OC,1,11,-1,0,-1,8
CC(=O)Oc1ccc2c(c1)Oc1cc(OC(C)=O)ccc1C21OC(=O)c2ccccc21,+,102*,865*,-17,101*,-21
CCCCc1ccc(NC(=O)CSc2nc3ncccc3[nH]2)cc1,5,9,21,-11,33*,-10
